How the values were obtained:
Type in all cases: cell-based
[1] = molecular target: T1, TRPC3 (Homo sapiens, UniProt Q13507); assay: Patch-clamp of TRPC3 currents in HEK293 cells transiently expressing TRPC3
T1 sequence (Q13507 74-921 limits assumed): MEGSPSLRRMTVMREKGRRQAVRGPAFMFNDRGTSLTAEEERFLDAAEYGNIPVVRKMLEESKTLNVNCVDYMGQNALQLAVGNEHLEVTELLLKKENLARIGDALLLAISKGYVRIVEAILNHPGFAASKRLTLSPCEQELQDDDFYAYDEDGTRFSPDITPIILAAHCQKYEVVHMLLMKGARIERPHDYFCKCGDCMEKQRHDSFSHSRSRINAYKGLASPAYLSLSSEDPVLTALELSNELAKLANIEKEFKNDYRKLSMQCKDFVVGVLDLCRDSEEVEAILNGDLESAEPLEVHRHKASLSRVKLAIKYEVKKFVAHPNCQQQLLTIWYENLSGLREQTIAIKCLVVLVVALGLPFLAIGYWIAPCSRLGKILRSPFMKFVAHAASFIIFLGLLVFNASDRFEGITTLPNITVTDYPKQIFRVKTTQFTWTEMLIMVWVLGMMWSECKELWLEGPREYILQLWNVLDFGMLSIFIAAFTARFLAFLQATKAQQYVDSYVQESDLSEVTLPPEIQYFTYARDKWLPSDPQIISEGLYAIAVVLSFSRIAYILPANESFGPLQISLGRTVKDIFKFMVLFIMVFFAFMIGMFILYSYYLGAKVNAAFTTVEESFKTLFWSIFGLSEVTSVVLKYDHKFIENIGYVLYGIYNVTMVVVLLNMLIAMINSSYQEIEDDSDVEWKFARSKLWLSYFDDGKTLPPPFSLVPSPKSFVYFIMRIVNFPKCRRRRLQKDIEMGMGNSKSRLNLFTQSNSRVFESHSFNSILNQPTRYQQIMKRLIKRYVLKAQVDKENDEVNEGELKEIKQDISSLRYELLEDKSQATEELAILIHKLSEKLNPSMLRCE

[2] = molecular target: T2, TRPC5 (Homo sapiens, UniProt Q9UL62); assay: Fura-2 Ca2+ entry in HEK293 cells overexpressing YFP-TRPC5
T2 sequence (Q9UL62 1-973): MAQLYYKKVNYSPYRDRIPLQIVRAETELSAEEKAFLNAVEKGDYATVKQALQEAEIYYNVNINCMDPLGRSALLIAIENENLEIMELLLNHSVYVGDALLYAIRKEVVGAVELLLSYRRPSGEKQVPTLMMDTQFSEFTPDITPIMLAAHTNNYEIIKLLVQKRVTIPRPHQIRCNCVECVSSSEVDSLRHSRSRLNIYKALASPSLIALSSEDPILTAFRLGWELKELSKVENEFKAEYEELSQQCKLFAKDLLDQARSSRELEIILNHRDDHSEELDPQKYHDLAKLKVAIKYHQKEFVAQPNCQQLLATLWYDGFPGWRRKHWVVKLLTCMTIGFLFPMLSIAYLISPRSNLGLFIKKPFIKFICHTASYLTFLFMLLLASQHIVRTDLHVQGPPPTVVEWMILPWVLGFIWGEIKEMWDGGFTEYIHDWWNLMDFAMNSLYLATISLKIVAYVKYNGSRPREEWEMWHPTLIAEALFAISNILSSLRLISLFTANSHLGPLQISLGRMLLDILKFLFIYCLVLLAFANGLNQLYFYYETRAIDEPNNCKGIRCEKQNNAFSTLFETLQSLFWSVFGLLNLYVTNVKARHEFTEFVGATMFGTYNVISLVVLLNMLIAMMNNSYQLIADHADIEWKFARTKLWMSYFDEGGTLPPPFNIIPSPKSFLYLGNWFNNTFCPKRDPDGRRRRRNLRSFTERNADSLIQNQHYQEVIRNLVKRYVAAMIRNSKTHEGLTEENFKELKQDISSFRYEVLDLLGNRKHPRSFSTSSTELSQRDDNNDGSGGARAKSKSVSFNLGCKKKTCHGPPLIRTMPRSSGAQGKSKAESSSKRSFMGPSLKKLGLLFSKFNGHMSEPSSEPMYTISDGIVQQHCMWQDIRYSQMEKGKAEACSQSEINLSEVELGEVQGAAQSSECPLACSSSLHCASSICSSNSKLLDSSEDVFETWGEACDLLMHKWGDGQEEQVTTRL

[3] = tested on: RBL-2H3 cells; assay: Degranulation assay; conditions: ionomycin 0.4 μM
Outline: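 RBL-2H3 cells grown to confluency, washed in RBL-2H3 buffer with 2 mM CaCl2, all incubations at 37°C. Test compound (3 or 10 μM) for 15 min, then ionomycin 0.4 μM final for 30 min. Stopped with 0.4 M glycine (pH 10.7), A405 read. Untreated and 2% triton-lysed cells served as basal/maximal references. n = 3 passages.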

[4] = molecular target: STIM1/Orai1-mediated SOCE (Rattus norvegicus, UniProt Q5M848); assay: Fura-2 Ca2+ re-addition, thapsigargin-depleted native RBL-2H3 cells
Sequence of STIM1/Orai1-mediated SOCE (Q5M848 whole entry, the tested form may be a part): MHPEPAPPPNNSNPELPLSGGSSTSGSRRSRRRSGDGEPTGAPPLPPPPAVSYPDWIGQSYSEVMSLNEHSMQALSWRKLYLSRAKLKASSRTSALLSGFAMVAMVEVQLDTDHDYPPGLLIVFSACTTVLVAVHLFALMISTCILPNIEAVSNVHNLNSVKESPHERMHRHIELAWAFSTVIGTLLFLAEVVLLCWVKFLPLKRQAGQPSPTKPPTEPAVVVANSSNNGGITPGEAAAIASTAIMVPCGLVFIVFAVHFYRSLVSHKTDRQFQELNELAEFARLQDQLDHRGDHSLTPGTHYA
Outline: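 Native RBL-2H3 cells were loaded with 2 μM Fura-2-AM for 45 min and perfused in Ca2+-free extracellular solution at room temperature. Stores depleted with 1 μM thapsigargin for 5 min. Test compound present ≥5 min before and throughout. Ca2+ entry evoked by 2 mM Ca2+ re-addition; 340/380 nm ratio read (510 nm emission). Inhibition expressed as % of control peak entry. IC50 by 4-parameter logistic fit; 3–5 experiments, 29–80 cells.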

[5] = molecular target: T1, TRPC3; conditions: TRPC3 ROCE vs RBL-2H3 SOCE

TRPC3 currents remaining ([1]; 3 μM, percent of control) | IC50 [2] | Higher potency in SOCE model than in TRPC3-ROCE model, orders of magnitude ([4]; RBL-2H3 SOCE vs TRPC3 ROCE) | Higher potency in SOCE model than in TRPC3-ROCE model ([4]; ratio of IC50 values, RBL-2H3 SOCE vs TRPC3 ROCE) | Effect on TRPC3 Ca2+ entry-mediating conductance ([1]; 3 μM pre-incubation, carbachol) | Reduction of Ca2+ entry (Orai-mediated) ([4]; 3 μM) | Selectivity for TRPC3-ROCE as compared with the SOCE model, orders of magnitude [5] | Selectivity for TRPC3-ROCE as compared with the SOCE model ([5]; ratio of IC50 values) | SMILES | Effect on ionomycin-initiated degranulation ([3]; 3 μM) | Effect on ionomycin-initiated degranulation ([3]; 10 μM) | Effect on OAG-induced TRPC3 membrane currents ([1]; 3 μM, OAG 100 μM)
52% | > 10 µM | 1.58 OM | 37 fold |  |  |  |  | O=C(Nc1ccc(-n2nc(C(F)(F)F)cc2C(F)(F)F)cc1)c1ccncc1F [Pyr6, N-(4-(3,5-bis(trifluoromethyl)-1H-pyrazole-1-yl)phenyl)-3-fluoroisonicotinamide] | substantially reduced degranulation | suppressed responses down to basal levels | 
 | > 10 µM |  |  | eliminated TRPC3 currents | 30% | 1.25 OM | 18 fold | Cc1ccc(S(=O)(=O)Nc2ccc(-n3nc(C(F)(F)F)cc3C(F)(F)F)cc2)cc1 [Pyr10, N-(4-(3,5-bis(trifluoromethyl)-1H-pyrazole-1-yl)phenyl)-4-methylbenzenesulfonamide] |  |  | potently blocks DAG-mediated TRPC3 membrane currents
